From ChEMBL document CHEMBL1641444, “Synthesis and evaluation of 6-[1-(2-[(18)F]fluoro-3-pyridyl)-5-methyl-1H-1,2,3-triazol-4-yl]quinoline for positron emission tomography imaging of the metabotropic glutamate receptor type 1 in brain” (Bioorg Med Chem, 2011) come the findings set out here.

As a reminder, the logD is the decadic logarithm of the distribution of all forms, ionised or not, between an organic phase and buffer at a given pH.

Data set [1] can be described thus: Biodistribution in pons-medulla of Sprague-Dawley rat at 17 MBq, iv after 30 mins by dissection method. Particulars: in vivo, 0.5 h. The data set is classed as ADME, organism-based. In outline:
(§1)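 [¹⁸F]7a in saline (average 17 MBq/200 µL, 0.11 nmol) was given by tail vein. Rats were killed by cervical dislocation at 5, 15 or 30 min, with three rats per time point. Tissue radioactivity was measured by gamma counting, decay-corrected and expressed as %ID per gram of wet tissue.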

A short description of data set [2]: Fraction unbound in Sprague-Dawley rat plasma after 15 mins by ultra-filtration method. The data set is classed as ADME. Particulars: 0.25 h. In outline:
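Plasma protein binding was measured by ultrafiltration. Blood was spun at 3900 rpm for 5 min at 4 °C to obtain plasma. 40 µL of plasma was centrifuged in a filter unit at 2000 rpm for 15 min at 25 °C, and a saline control was run the same way. Free fraction was taken as ultrafiltrate/plasma radioactivity, corrected for a stick factor.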

Data set [3] can be described thus: Metabolic stability in plasma of ddy mouse assessed as reduction of parent compound level at 3.7 MBq, iv after 15 mins by HPLC analysis. More on the design: scale not given: the % may be the effect or the level left. The following applies: 0.25 h.
Data set [4] has as its system Kidney. Nature of the data set: Biodistribution in kidney of Sprague-Dawley rat at 17 MBq, iv after 30 mins by dissection method. The data set is classed as ADME, organism-based. The following applies: in vivo, 0.5 h. In outline:
(§2)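 The [18F]ligand was given to rats as a saline solution (average 17 MBq, about 0.11 nmol) via the tail vein. Three rats per time point were killed by cervical dislocation at 5, 15 and 30 min. Dissected tissues were gamma-counted with decay correction, and results are expressed as % injected dose per gram of wet tissue.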

In the next data set the test system is Cerebral cortex. Nature of the data set: Biodistribution in cerebral cortex of Sprague-Dawley rat at 17 MBq, iv after 5 mins by dissection method. The following applies: in vivo. The format is ADME, organism-based. In outline:
as §2

Data set [5] concerns Heart. Nature of the data set: Biodistribution in heart of Sprague-Dawley rat at 17 MBq, iv after 30 mins by dissection method. The format is ADME, organism-based. Particulars: in vivo, 0.5 h. A digest of the protocol:
as §2

The subject of data set [6] is Kidney. The data set is described as follows: Biodistribution in kidney of Sprague-Dawley rat at 17 MBq, iv after 15 mins by dissection method. The data set is classed as ADME, organism-based. Particulars: in vivo, 0.25 h. In outline:
as §2

The next data set has as its system Lung. Nature of the data set: Biodistribution in lung of Sprague-Dawley rat at 17 MBq, iv after 15 mins by dissection method. The format is ADME, organism-based. The following applies: in vivo, 0.25 h. A digest of the protocol: as §1
Data set [7] concerns Blood. The data set is described as follows: Biodistribution in blood of Sprague-Dawley rat at 17 MBq, iv after 5 mins by dissection method. The data set is classed as ADME, organism-based. Particulars: in vivo. A digest of the protocol:
as §2

Data set [8] relates to Blood. The data set is described as follows: Biodistribution in blood of Sprague-Dawley rat at 17 MBq, iv after 15 mins by dissection method. The format is ADME, organism-based. Particulars: in vivo, 0.25 h. In outline: as §2
Data set [9] is described as follows: Ratio of drug uptake in Sprague-Dawley rat hippocampus to medulla at 17 MBq, iv after 10 to 15 mins by small-animal PET. The following applies: in vivo.
Data set [10] can be described thus: Biodistribution in whole brain of Sprague-Dawley rat at 17 MBq, iv after 5 mins by dissection method. The data set is classed as ADME, organism-based. Particulars: in vivo. A digest of the protocol: as §1
A short description of data set [11]: Biodistribution in olfactory bulb of Sprague-Dawley rat at 17 MBq, iv after 15 mins by dissection method. The data set is classed as ADME, organism-based. The following applies: in vivo, 0.25 h. In outline:
as §1

In the next data set the test system is Hippocampus. The data set is described as follows: Biodistribution in hippocampus of Sprague-Dawley rat at 17 MBq, iv after 15 mins by dissection method. The format is ADME, organism-based. Particulars: in vivo, 0.25 h. A digest of the protocol:
as §2

A short description of data set [12]: Ratio of drug uptake in Sprague-Dawley rat cerebral cortex to medulla at 17 MBq, iv after 10 to 15 mins by small-animal PET. The following applies: in vivo.
A short description of data set [13]: Biodistribution in whole brain of Sprague-Dawley rat at 17 MBq, iv after 30 mins by dissection method. The format is ADME, organism-based. Particulars: in vivo, 0.5 h. In outline: as §1
Data set [14] in a line: Biodistribution in olfactory bulb of Sprague-Dawley rat at 17 MBq, iv after 5 mins by dissection method. The data set is classed as ADME, organism-based. Particulars: in vivo. In outline:
as §1

For data set [15], the system named is Heart. Nature of the data set: Biodistribution in heart of Sprague-Dawley rat at 17 MBq, iv after 15 mins by dissection method. The data set is classed as ADME, organism-based. Particulars: in vivo, 0.25 h. A digest of the protocol: as §2
The test system of a further data set is Pancreas. Nature of the data set: Biodistribution in pancreas of Sprague-Dawley rat at 17 MBq, iv after 30 mins by dissection method. Particulars: in vivo, 0.5 h. The data set is classed as ADME, organism-based. In outline: as §1
Data set [16] is described as follows: Metabolic stability in plasma of ddy mouse assessed as reduction of parent compound level at 3.7 MBq, iv after 30 mins by HPLC analysis. More on the design: scale not given: the % may be the effect or the level left. Particulars: 0.5 h.
A further data set has as its system Muscle tissue. The data set is described as follows: Biodistribution in muscle of Sprague-Dawley rat at 17 MBq, iv after 15 mins by dissection method. The format is ADME, organism-based. The following applies: in vivo, 0.25 h. A digest of the protocol: as §1
Data set [17] can be described thus: Octanol-sodium phosphate buffer partition coefficient, log D of the compound at pH 7.4. The format is physicochemical. A digest of the protocol:
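[¹⁸F]7a (radiochemical purity 100%, about 150,000 cpm) was mixed with n-octanol (3.0 g) and 0.1 M sodium phosphate buffer pH 7.40 (3.0 g). The mix was vortexed for 3 min at room temperature, then centrifuged at 3500 rpm for 5 min. Assays were run in triplicate.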

A short description of data set [18]: Biodistribution in pons-medulla of Sprague-Dawley rat at 17 MBq, iv after 15 mins by dissection method. The data set is classed as ADME, organism-based. Particulars: in vivo, 0.25 h. In outline:
as §1

Regarding `Cc1c(-c2ccc3ncccc3c2)nnn1-c1cccnc1[18F]`, the Drug uptake in data set [1] was 0.13 % ID/g; with Kidney [4], 0.39 % ID/g; in the data set on Cerebral cortex, 0.44 % ID/g; in the data set on Heart [5], 0.16 % ID/g; in the data set with Kidney [6], 0.57 % ID/g; with Lung it was 0.31 % ID/g. For the same compound, the Drug uptake in the data set on Blood [7] is given as 0.38 % ID/g; in the data set on Blood [8], 0.26 % ID/g; in [10], 0.52 % ID/g; in [11], 0.24 % ID/g; in the data set on Hippocampus, 0.22 % ID/g; in data set [13] it was 0.11 % ID/g. Further, the Drug uptake is on record as 0.52 % ID/g in [14]; 0.24 % ID/g with Heart [15]; 0.21 % ID/g in the data set on Pancreas; 0.14 % ID/g in the data set on Muscle tissue; 0.21 % ID/g in data set [18]. This compound also registered an Activity in [2] of 8.5%. Besides, the Stability came to 23% in [3] and 4% in [16]. Further, the Ratio in data set [9] came out at 1.42; in [12], 1.31. Moreover, the logD in data set [17] was found to be 2.53.
